What was measured:
[1] = test system: Aspergillus parasiticus; assay: Fungicidal activity against Aspergillus parasiticus CECT 2681 at 0.2 mg/disk after 72 hrs by paper disk-agar diffusion method; type: functional
Outline: (§1)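 Fungi were grown on potato dextrose agar (PDA) for 7 days at 28 °C. Conidia were suspended to ~10⁶/mL in 0.05% Tween 80 in sterile water, and 1 mL was mixed into 15 mL PDA. Four 0.5 cm paper disks (0.2 mg/disk) were placed on the set agar. Controls were vehicle-only disks and benomyl at species-dependent doses. The inhibition zone was read in mm at 72 h as the mean ± SE of three independent experiments.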

[2] = test system: Phytophthora citrophthora; assay: Fungicidal activity against Phytophthora citrophthora CECT 2353 at 0.2 mg/disk after 72 hrs by paper disk-agar diffusion method; type: functional; outline: as §1
[3] = test system: Trichoderma viride; assay: Fungicidal activity against Trichoderma viride CECT 2423 at 0.2 mg/disk after 72 hrs by paper disk-agar diffusion method; type: functional; outline: as §1
[4] = test system: Geotrichum candidum; assay: Fungicidal activity against Geotrichum candidum CCM 245 at 0.2 mg/disk after 72 hrs by paper disk-agar diffusion method; type: functional; outline: as §1
[5] = test system: Fusarium culmorum; assay: Fungicidal activity against Fusarium culmorum CCM 172 at 0.2 mg/disk after 72 hrs by paper disk-agar diffusion method; type: functional; outline: as §1
[6] = test system: Bacillus cereus; assay: Bactericidal activity against Bacillus cereus CECT 148 at 0.2 mg/disk after 24 hrs by paper disk-agar diffusion method relative to control; type: functional
[7] = test system: Escherichia coli; assay: Bactericidal activity against Escherichia coli CECT 100 at 0.2 mg/disk after 24 hrs by paper disk-agar diffusion method relative to control; type: functional
[8] = test system: Escherichia coli; assay: Bactericidal activity against Escherichia coli CECT 100 at 0.2 mg/disk after 24 hrs by paper disk-agar diffusion method; type: functional
Outline: (§2)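 Each bacterial strain was taken from a 24-h culture on solid medium, reactivated in Nutrient Broth, and grown a further 24 h at 28 or 37 °C depending on the strain. 1 mL of suspension was mixed with 15 mL Plate Count Agar. Four 0.5 cm paper disks (0.2 mg/disk) were placed on the set agar. Controls were vehicle-only disks and tetracycline. Plates were incubated 24 h, dark, 28 or 37 °C. The inhibition zone was read in mm as the mean ± SE of three independent experiments.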

[9] = test system: Pectobacterium carotovorum; assay: Bactericidal activity against Erwinia carotovora CECT 225 at 0.2 mg/disk after 24 hrs by paper disk-agar diffusion method; type: functional; outline: as §2
[10] = test system: Escherichia coli; assay: Bactericidal activity against Escherichia coli CECT 405 at 0.2 mg/disk after 24 hrs by paper disk-agar diffusion method; type: functional; outline: as §2
[11] = test system: Salmonella typhi; assay: Bactericidal activity against Salmonella typhi CECT 409 at 0.2 mg/disk after 24 hrs by paper disk-agar diffusion method; type: functional, Salmonella enterica subsp. enterica serovar Typhi
Outline: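 Paper disk-agar diffusion, run in triplicate. 24-h culture reactivated in nutrient broth and grown a further 24 h at 28 or 37 °C by species. 1 mL suspension mixed into 15 mL plate count agar. Four 0.5 cm disks placed per plate, incubated 24 h in the dark. Inhibition zone (mm) reported as mean ± SE of three independent experiments; vehicle disks as negative control.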

[12] = test system: Enterococcus faecalis; assay: Bactericidal activity against Enterococcus faecalis CECT 481 at 0.2 mg/disk after 24 hrs by paper disk-agar diffusion method; type: functional; outline: as §2
[13] = test system: Staphylococcus aureus; assay: Bactericidal activity against Staphylococcus aureus CECT 86 at 0.2 mg/disk after 24 hrs by paper disk-agar diffusion method; type: functional; outline: as §2
[14] = test system: Bacillus cereus; assay: Bactericidal activity against Bacillus cereus CECT 148 at 0.2 mg/disk after 24 hrs by paper disk-agar diffusion method; type: functional; outline: as §2
[15] = test system: Pectobacterium carotovorum; assay: Bactericidal activity against Erwinia carotovora CECT 225 at 0.2 mg/disk after 24 hrs by paper disk-agar diffusion method relative to control; type: functional
[16] = test system: Enterococcus faecalis; assay: Bactericidal activity against Enterococcus faecalis CECT 481 at 0.2 mg/disk after 24 hrs by paper disk-agar diffusion method relative to control; type: functional
[17] = test system: Escherichia coli; assay: Bactericidal activity against Escherichia coli CECT 405 at 0.2 mg/disk after 24 hrs by paper disk-agar diffusion method relative to control; type: functional
[18] = test system: Staphylococcus aureus; assay: Bactericidal activity against Staphylococcus aureus CECT 86 at 0.2 mg/disk after 24 hrs by paper disk-agar diffusion method relative to control; type: functional
[19] = test system: Aspergillus parasiticus; assay: Fungicidal activity against Aspergillus parasiticus CECT 2681 at 1 ug/disk after 72 hrs by paper disk-agar diffusion method; type: functional; conditions: CECT 2681, 72 h, read-out: IZ
Outline: (§3)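 Fungi grown on potato dextrose agar for 7 days at 28 °C. Conidia suspended to about 10⁶/mL in 0.05% Tween 80 in sterile water. 1 mL suspension added to 15 mL PDA; four impregnated 0.5 cm disks placed after setting. Inhibition zone measured at 72 h; mean ± SE of three independent experiments. Vehicle disks as negative control; benomyl dose set per fungal species.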

[20] = test system: Phytophthora citrophthora; assay: Fungicidal activity against Phytophthora citrophthora CECT 2353 at 1.5 ug/disk after 72 hrs by paper disk-agar diffusion method; type: functional; conditions: CECT 2353, 72 h, read-out: IZ; outline: as §3
[21] = test system: Trichoderma viride; assay: Fungicidal activity against Trichoderma viride CECT 2423 at 1 ug/disk after 72 hrs by paper disk-agar diffusion method; type: functional; conditions: CECT 2423, 72 h, read-out: IZ; outline: as §3
[22] = test system: Fusarium culmorum; assay: Fungicidal activity against Fusarium culmorum CCM 172 at 10 ug/disk after 72 hrs by paper disk-agar diffusion method; type: functional; conditions: CCM 172, 72 h, read-out: IZ; outline: as §3

COc1cc2c(cc1OC)C(CCCCCOC(=O)CCc1ccc(F)cc1)N(C)CC2 (stereo not given)
inhibition zone (IZ) [1]: 0 mm
inhibition zone (IZ) [2]: 6 mm
inhibition zone (IZ) [3]: 8.33 mm
inhibition zone (IZ) [4]: 8.33 mm
inhibition zone (IZ) [5]: 7.67 mm
Activity [6]: 49%
Activity [7]: 46%
inhibition zone (IZ) [8]: 11.83 mm
inhibition zone (IZ) [9]: 11.67 mm
inhibition zone (IZ) [10]: 8.83 mm
inhibition zone (IZ) [11]: 9.17 mm
inhibition zone (IZ) [12]: 9.33 mm
inhibition zone (IZ) [13]: 10.33 mm
inhibition zone (IZ) [14]: 11.33 mm

COc1cc2c(cc1OC)C(CCCCCOC(=O)Nc1ccccc1)N(C)CC2 (stereo not given)
inhibition zone (IZ) [1]: 0 mm
inhibition zone (IZ) [2]: 0 mm
inhibition zone (IZ) [3]: 5.75 mm
inhibition zone (IZ) [4]: 6.25 mm
inhibition zone (IZ) [5]: 7 mm
Activity [7]: 59%
inhibition zone (IZ) [8]: 15.17 mm
inhibition zone (IZ) [9]: 10.67 mm
inhibition zone (IZ) [10]: 12.33 mm
inhibition zone (IZ) [11]: 12 mm
inhibition zone (IZ) [12]: 14.17 mm
inhibition zone (IZ) [13]: 15 mm
inhibition zone (IZ) [14]: 12.67 mm

COc1cc2c(cc1OC)C(CCCCCOC(=O)Nc1ccc(F)cc1)N(C)CC2 (stereo not given)
Activity [15]: 64%
Activity [16]: 64%
inhibition zone (IZ) [8]: 12.33 mm
inhibition zone (IZ) [9]: 22.33 mm
inhibition zone (IZ) [10]: 12 mm
inhibition zone (IZ) [11]: 14.67 mm
inhibition zone (IZ) [12]: 20 mm
inhibition zone (IZ) [13]: 14 mm
inhibition zone (IZ) [14]: 14.33 mm

COc1ccc(NC(=O)OCCCCCC2c3cc(OC)c(OC)cc3CCN2C)cc1 (stereo not given)
inhibition zone (IZ) [1]: 0 mm
inhibition zone (IZ) [2]: 0 mm
inhibition zone (IZ) [3]: 6.17 mm
inhibition zone (IZ) [4]: 6.67 mm
inhibition zone (IZ) [5]: 0 mm
Activity [17]: 52%
Activity [18]: 51%
inhibition zone (IZ) [8]: 11.67 mm
inhibition zone (IZ) [9]: 9.67 mm
inhibition zone (IZ) [10]: 13.33 mm
inhibition zone (IZ) [11]: 11.33 mm
inhibition zone (IZ) [12]: 14.67 mm
inhibition zone (IZ) [13]: 13.67 mm
inhibition zone (IZ) [14]: 10.33 mm

CCCCNC(=O)n1c(NC(=O)OC)nc2ccccc21 [BENOMYL]
zone of inhibition at 1 µg/disc [19]: 18 mm
zone of inhibition at 1.5 µg/disc [20]: 24.5 mm
zone of inhibition at 1 µg/disc [21]: 22 mm
inhibition zone (IZ) [4]: 0 mm
zone of inhibition at 10 µg/disc [22]: 18 mm

— ChEMBL document CHEMBL2385053, “Novel isoquinoline derivatives as antimicrobial agents” (2013)
